Source: ChEMBL document CHEMBL2396637, “Antagonism of L-type Ca2+ channels CaV1.3 and CaV1.2 by 1,4-dihydropyrimidines and 4H-pyrans as dihydropyridine mimics” (Bioorg Med Chem, 2013)
The source made the active and inactive calls. The rule behind the calls is not given here.

How the values were obtained:
[1] = Selectivity ratio of IC50 for rat voltage-dependent L-type calcium channel Cav1.3alpha-1D to IC50 for rabbit voltage-dependent L-type calcium channel Cav1.2alpha-1C
Method in brief: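 HEK293 lines stably expressing rat CaV1.3α1D or rabbit CaV1.2α1C, with rat CaVβ3 and rat CaVα2δ-1 cDNAs used in construction. Calcium influx was read by Fluo-8 fluorescence on a FLIPR Tetra. The selectivity ratio is CaV1.3 IC50 over CaV1.2 IC50.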

[2] = target: T1, Voltage-dependent L-type calcium channel subunit alpha-1C (Oryctolagus cuniculus, UniProt P15381); assay: Antagonist activity at rabbit voltage-dependent L-type calcium channel Cav1.2alpha-1C expressed in HEK293 cells by FLIPR assay; assay type: cell-based
Method in brief: (§1)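 HEK293 lines stably expressing rat CaV1.3α1D or rabbit CaV1.2α1C, with rat CaVβ3 and rat CaVα2δ-1 cDNAs used in construction. Calcium influx was read by Fluo-8 fluorescence on a FLIPR Tetra. […] The selectivity ratio is CaV1.3 IC50 over CaV1.2 IC50.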

[3] = target: Voltage-dependent L-type calcium channel subunit alpha-1D (Rattus norvegicus, UniProt P27732); assay: Antagonist activity at rat voltage-dependent L-type calcium channel Cav1.3alpha-1D expressed in HEK293 cells by FLIPR assay; assay type: cell-based; method in brief: as §1
[4] = Selectivity ratio of IC50 for rabbit voltage-dependent L-type calcium channel Cav1.2alpha-1C to IC50 for rat voltage-dependent L-type calcium channel Cav1.3alpha-1D
[5] = Selectivity ratio of inhibition for rat voltage-dependent L-type calcium channel Cav1.3alpha-1D to inhibition for rabbit voltage-dependent L-type calcium channel Cav1.2alpha-1C at 0.3 uM
[6] = target: T1, Voltage-dependent L-type calcium channel subunit alpha-1C; assay: Antagonist activity at rabbit voltage-dependent L-type calcium channel Cav1.2alpha-1C expressed in HEK293 cells assessed as inhibition of peak barium current at 1 to 10 uM by whole-cell patch-clamp electrophysiology technique; assay type: cell-based
Method in brief: (§2)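 Stably transfected HEK293 cells were held on poly-D-lysine coverslips for 24–48 h at 37 °C, then whole-cell voltage-clamped. External solution (mM): 140 NaCl, 1 MgCl2, 10 BaCl2, 10 HEPES, 10 dextrose, 10 sucrose, 20 CsCl, pH 7.4. Ba2+ currents were evoked by a 100 ms step from −80 to 0 mV. Compound was perfused at 1 or 10 µM from a DMSO stock. Percent inhibition of peak current or of end current (last 50 ms) was taken, n = 5, as the median.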

[7] = target: Voltage-dependent L-type calcium channel subunit alpha-1D (Rattus norvegicus) (UniProt P27732); assay: Antagonist activity at rat voltage-dependent L-type calcium channel Cav1.3alpha-1D expressed in HEK293 cells assessed as inhibition of peak barium current at 1 to 10 uM by whole-cell patch-clamp electrophysiology technique; assay type: cell-based; method in brief: as §2
[8] = target: T1, Voltage-dependent L-type calcium channel subunit alpha-1C; assay: Antagonist activity at rabbit voltage-dependent L-type calcium channel Cav1.2alpha-1C expressed in HEK293 cells assessed as inhibition of end barium current at 1 to 10 uM by whole-cell patch-clamp electrophysiology technique; assay type: cell-based; method in brief: as §2
[9] = target: Voltage-dependent L-type calcium channel subunit alpha-1D (Rattus norvegicus) (UniProt P27732); assay: Antagonist activity at rat voltage-dependent L-type calcium channel Cav1.3alpha-1D expressed in HEK293 cells assessed as inhibition of end barium current at 1 to 10 uM by whole-cell patch-clamp electrophysiology technique; assay type: cell-based; method in brief: as §2

T1 sequence (P15381 whole entry): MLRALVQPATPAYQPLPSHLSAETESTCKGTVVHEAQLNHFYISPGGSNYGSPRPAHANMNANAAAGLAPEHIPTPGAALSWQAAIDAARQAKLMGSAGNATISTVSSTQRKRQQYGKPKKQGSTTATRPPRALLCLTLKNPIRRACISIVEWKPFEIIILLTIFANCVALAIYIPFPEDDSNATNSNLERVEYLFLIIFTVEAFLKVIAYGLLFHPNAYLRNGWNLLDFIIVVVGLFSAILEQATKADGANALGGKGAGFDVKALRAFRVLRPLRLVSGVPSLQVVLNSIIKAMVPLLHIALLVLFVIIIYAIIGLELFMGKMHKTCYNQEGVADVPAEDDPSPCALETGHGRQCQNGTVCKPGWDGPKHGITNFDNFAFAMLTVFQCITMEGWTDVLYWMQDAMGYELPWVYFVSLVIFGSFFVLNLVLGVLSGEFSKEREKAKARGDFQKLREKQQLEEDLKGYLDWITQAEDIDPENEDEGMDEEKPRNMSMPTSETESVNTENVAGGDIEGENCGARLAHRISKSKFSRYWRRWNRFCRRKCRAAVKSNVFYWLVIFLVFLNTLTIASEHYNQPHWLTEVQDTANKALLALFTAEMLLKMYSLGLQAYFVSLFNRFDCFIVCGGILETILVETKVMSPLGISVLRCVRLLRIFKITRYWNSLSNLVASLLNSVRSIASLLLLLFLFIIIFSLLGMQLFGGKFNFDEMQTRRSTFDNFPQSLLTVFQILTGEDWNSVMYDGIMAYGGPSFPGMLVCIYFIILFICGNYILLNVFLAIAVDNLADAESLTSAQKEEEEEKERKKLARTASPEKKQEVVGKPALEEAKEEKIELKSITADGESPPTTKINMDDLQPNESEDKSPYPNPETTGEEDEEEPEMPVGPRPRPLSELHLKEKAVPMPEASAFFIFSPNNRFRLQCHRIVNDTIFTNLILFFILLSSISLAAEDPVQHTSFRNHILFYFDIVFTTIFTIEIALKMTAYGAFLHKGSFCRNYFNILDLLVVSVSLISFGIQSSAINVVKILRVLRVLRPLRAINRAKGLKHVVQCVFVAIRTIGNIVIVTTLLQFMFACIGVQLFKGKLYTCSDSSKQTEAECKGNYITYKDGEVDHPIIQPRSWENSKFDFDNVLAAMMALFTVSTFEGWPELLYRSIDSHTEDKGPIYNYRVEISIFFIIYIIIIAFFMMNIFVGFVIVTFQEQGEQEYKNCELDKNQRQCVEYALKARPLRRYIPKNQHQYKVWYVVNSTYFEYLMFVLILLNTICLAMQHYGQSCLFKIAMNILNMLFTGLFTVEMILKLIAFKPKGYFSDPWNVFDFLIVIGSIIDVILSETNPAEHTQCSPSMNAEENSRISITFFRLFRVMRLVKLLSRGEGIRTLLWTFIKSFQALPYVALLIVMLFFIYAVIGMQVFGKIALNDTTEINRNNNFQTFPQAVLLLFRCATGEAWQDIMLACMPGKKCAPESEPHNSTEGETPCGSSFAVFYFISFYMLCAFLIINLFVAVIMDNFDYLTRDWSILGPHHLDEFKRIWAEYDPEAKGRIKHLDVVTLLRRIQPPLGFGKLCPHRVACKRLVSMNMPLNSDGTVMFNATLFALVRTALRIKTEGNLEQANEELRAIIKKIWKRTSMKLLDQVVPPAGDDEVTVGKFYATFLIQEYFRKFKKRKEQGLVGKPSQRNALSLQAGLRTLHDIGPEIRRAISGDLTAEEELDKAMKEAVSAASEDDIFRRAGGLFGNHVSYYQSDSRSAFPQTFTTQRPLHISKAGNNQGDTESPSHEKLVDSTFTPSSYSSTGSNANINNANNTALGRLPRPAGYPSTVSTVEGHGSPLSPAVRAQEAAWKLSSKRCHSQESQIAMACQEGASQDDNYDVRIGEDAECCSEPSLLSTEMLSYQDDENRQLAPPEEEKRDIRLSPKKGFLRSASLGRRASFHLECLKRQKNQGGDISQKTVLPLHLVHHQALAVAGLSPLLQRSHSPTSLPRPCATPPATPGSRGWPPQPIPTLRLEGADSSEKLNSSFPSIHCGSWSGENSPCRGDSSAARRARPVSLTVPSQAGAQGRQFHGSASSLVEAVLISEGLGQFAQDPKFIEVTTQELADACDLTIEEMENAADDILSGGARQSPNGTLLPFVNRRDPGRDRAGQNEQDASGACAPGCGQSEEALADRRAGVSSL
Sequence of Voltage-dependent L-type calcium channel subunit alpha-1D (P27732 whole entry): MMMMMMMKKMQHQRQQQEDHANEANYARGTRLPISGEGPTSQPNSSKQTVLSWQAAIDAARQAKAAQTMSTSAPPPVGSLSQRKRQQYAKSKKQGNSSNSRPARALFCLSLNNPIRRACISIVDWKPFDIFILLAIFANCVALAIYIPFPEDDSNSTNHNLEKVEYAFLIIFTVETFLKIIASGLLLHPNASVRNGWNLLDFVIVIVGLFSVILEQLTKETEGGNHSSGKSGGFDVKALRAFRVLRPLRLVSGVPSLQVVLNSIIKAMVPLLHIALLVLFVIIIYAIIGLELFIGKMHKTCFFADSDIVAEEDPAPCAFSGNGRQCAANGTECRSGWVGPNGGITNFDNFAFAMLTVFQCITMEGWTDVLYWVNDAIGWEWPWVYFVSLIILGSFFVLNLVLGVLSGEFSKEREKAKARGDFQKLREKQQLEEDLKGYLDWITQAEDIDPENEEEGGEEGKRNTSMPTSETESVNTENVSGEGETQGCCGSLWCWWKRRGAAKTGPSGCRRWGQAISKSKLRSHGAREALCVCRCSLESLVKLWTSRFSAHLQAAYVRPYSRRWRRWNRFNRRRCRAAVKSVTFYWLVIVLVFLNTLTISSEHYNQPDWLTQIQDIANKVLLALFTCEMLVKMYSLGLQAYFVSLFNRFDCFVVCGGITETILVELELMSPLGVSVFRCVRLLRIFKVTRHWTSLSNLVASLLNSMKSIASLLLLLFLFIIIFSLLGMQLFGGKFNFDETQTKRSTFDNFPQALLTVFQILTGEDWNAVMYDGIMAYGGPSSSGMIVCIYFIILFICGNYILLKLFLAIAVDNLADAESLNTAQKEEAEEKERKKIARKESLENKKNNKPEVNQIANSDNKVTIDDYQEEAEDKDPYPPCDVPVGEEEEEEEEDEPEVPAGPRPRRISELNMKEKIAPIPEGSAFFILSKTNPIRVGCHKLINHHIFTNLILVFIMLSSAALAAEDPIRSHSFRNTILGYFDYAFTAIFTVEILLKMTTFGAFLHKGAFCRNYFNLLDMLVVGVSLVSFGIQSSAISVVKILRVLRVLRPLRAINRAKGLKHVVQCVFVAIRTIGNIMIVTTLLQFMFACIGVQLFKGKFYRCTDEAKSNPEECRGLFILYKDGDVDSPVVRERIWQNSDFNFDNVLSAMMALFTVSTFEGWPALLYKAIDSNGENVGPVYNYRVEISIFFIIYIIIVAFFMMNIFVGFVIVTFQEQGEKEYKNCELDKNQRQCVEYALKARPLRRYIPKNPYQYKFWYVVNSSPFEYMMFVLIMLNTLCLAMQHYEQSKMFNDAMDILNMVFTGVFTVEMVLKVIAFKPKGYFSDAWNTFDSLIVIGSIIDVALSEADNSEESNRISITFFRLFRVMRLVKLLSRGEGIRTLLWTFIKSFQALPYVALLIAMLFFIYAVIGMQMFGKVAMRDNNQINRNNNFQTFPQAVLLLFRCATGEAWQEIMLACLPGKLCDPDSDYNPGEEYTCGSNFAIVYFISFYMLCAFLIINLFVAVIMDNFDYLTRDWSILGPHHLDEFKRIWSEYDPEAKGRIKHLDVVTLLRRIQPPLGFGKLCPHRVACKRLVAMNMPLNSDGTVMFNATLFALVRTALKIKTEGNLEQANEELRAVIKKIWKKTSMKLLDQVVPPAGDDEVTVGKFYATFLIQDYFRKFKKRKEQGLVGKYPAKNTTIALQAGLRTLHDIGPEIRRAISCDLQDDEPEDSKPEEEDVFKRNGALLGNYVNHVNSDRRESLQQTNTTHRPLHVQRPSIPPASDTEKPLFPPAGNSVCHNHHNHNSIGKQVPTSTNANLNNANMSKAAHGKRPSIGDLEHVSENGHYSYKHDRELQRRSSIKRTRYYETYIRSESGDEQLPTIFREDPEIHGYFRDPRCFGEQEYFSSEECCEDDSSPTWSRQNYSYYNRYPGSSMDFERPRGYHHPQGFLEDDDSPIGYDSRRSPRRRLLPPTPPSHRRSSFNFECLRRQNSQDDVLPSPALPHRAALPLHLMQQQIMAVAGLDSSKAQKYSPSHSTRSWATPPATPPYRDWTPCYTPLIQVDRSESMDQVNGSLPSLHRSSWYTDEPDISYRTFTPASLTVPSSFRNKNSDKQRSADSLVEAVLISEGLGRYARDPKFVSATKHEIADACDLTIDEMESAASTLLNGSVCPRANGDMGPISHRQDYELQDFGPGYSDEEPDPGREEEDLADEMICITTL
Sequence of Voltage-dependent L-type calcium channel subunit alpha-1D (Rattus norvegicus) (P27732 whole entry): as above

| SMILES | IC50 [2] [µM] | IC50 [3] [µM] | Ratio IC50 [4] | also measured |
| --- | --- | --- | --- | --- |
| CCOC(=O)N1C(=O)N(C(=O)OCC)C(c2cccc([N+](=O)[O-])c2)C(C(=O)OC)=C1C(C)C (configuration not stated) | 13.9 | 13.9 | – | Ratio IC50 [1]: 1 |
| COC(=O)N1C(SC)=NC(C)=C(C(=O)OC(C)C)C1c1cccc([N+](=O)[O-])c1 (configuration not stated) | 5.54 | 10.7 | 0.4 | – |
| COC(=O)N1C(=O)N(C(=O)OC)C(c2cccc([N+](=O)[O-])c2)C(C(=O)OC(C)C)=C1C (configuration not stated) | 6.13 | 5.88 | 1.1 | – |
| CC1=C(C(=O)OC(C)C)C(c2cccc([N+](=O)[O-])c2)N(C(=O)C(C)C)C(=O)N1 (configuration not stated) | 0.5 | 0.99 | 0.5 | – |
| CC1=C(C(=O)OC(C)C)[C@H](c2cccc([N+](=O)[O-])c2)N(C(=O)OC(C)C)C(=O)N1 | 3.07 | 1.96 | 1.6 | – |
| COC(=O)C1=C(C)NC(=O)NC1c1cccc([N+](=O)[O-])c1 (configuration not stated) | 11.7 | 18.9 | 0.6 | – |
| CC1=C(C(=O)OC(C)C)C(c2cccc([N+](=O)[O-])c2)NC(=O)N1 (configuration not stated) | 58.1 | 46.6 | – | – |
| CC1=C(C(=O)OC(C)C)C(c2cccc([N+](=O)[O-])c2)NC(=S)N1 (configuration not stated) | 10.7 | 15.8 | 0.7 | – |
| COC(=O)C1=C(C)NC(C)=C(C(=O)OC(C)C)C1c1cccc2nonc12 (configuration not stated) [ISRADIPINE] | 0.107 | 0.221 | 0.5 | Selectivity ratio [5]: 0.69 |
| CNC1=NC(C)=C(C(=O)OC(C)C)C(c2cccc([N+](=O)[O-])c2)N1C(=O)OC (configuration not stated) | 2.45 | 3.25 | 0.8 | – |
| CCOC(=O)C1=C(N)OC(C)=C(C(=O)OC)C1c1cccc([N+](=O)[O-])c1 (configuration not stated) | 0.58 | 2.72 | 0.2 | – |
| COC(=O)C1=C(C)NC(=S)N(C(=O)OC(C)C)C1c1cccc([N+](=O)[O-])c1 (configuration not stated) | 0.17 | 0.88 | 0.2 | – |
| CNC1=NC(C)=C(C(=O)OC)C(c2cccc([N+](=O)[O-])c2)N1C(=O)OC(C)C (configuration not stated) | 1.81 | 4.22 | 0.4 | – |
| COC(=O)C1=C(C(C)C)NC(=O)NC1c1cccc([N+](=O)[O-])c1 (configuration not stated) | > 100 | > 100 | – | – |
| COC(=O)N1C(=S)NC(C)=C(C(=O)OC(C)C)[C@H]1c1cccc([N+](=O)[O-])c1 | 0.5 | 0.56 | 0.9 | – |
| COC(=O)C1=C(C(C)C)NC(=O)N(C(=O)C(C)C)C1c1cccc([N+](=O)[O-])c1 (configuration not stated) | 56.6 | > 100 | – | – |
| CCOC(=O)C1=C(NC(C)=O)OC(C)=C(C(=O)OC)C1c1cccc([N+](=O)[O-])c1 (configuration not stated) | 4.75 | 10 | 0.5 | – |
| COC(=O)C1=C(C)NC(=S)NC1c1cccc([N+](=O)[O-])c1 (configuration not stated) | 55 | > 100 | – | – |
| COC(=O)SC1=NC(C)=C(C(=O)OC(C)C)C(c2cccc([N+](=O)[O-])c2)N1C(=O)OC (configuration not stated) | 1.02 | 1.11 | 0.9 | – |

| SMILES | IC50 [2] [µM] | IC50 [3] [µM] | Ratio IC50 [4] | also measured |
| --- | --- | --- | --- | --- |
| COC(=O)C1=C(C)OC(N)=C(C(=O)OC(C)C)C1c1cccc([N+](=O)[O-])c1 (configuration not stated) | 0.41 | 1.82 | 0.2 | – |
| COC(=O)N1C(=S)NC(C)=C(C(=O)OC(C)C)C1c1cccc([N+](=O)[O-])c1 (racemic) | 0.35 | 0.55 | 0.6 | – |
| CSC1=NC(c2cccc([N+](=O)[O-])c2)C(C(=O)OC(C)C)=C(C)N1 (configuration not stated) | 0.42 | 1.86 | 0.2 | – |
| COC(=O)N1C(=O)NC(C)=C(C(=O)OC(C)C)[C@H]1c1cccc([N+](=O)[O-])c1 | 2.36 | 1.91 | 1.2 | – |
| COC(=O)N1C(=O)NC(C)=C(C(=O)OC(C)C)[C@@H]1c1cccc([N+](=O)[O-])c1 | 21.7 | 35.1 | 0.6 | – |
| CC1=C(C(=O)OC(C)C)C(c2cccc([N+](=O)[O-])c2)C(C(=O)OC(C)C)=C(N)O1 (configuration not stated) | 0.86 | 1.39 | 0.6 | – |
| COC(=O)C1=C(C)OC(NC(C)=O)=C(C(=O)OC(C)C)C1c1cccc([N+](=O)[O-])c1 (configuration not stated) | 6.11 | 13.6 | 0.5 | – |
| CC(C)OC(=O)C1=C(C(C)C)NC(=O)N(C(=O)OC(C)C)C1c1cccc([N+](=O)[O-])c1 (configuration not stated) | 1.93 | 4.31 | 0.5 | – |
| COC(=O)N1C(=S)NC(C)=C(C(=O)OC(C)C)[C@@H]1c1cccc([N+](=O)[O-])c1 | 9.87 | 12.8 | 0.8 | – |
| CCOC(=O)C1=C(NC(=O)C(C)C)OC(C)=C(C(=O)OC)C1c1cccc([N+](=O)[O-])c1 (configuration not stated) | 4.23 | 9.95 | 0.4 | – |
| CC1=C(C(=O)OC(C)C)[C@@H](c2cccc([N+](=O)[O-])c2)N(C(=O)OC(C)C)C(=O)N1 | 1.02 | 0.51 | 2.1 | inhibition (INH) [6]: Active; inhibition [7]: Active; inhibition (INH) [8]: Active; inhibition [9]: Active |
| CCOC(=O)N1C(=O)NC(C(C)C)=C(C(=O)OC)C1c1cccc([N+](=O)[O-])c1 (configuration not stated) | 14.8 | 24.5 | 0.6 | – |
| COC(=O)N1C(=O)NC(C)=C(C(=O)OC(C)C)C1c1cccc([N+](=O)[O-])c1 (racemic) | 2.48 | 2.96 | 0.9 | – |
| COC(=O)C1=C(C)N=C(SC)NC1c1cccc([N+](=O)[O-])c1 (configuration not stated) | 3.29 | 10.6 | 0.3 | – |
| COC(=O)C1=C(C)N=C(SC)N(C(=O)OC(C)C)C1c1cccc([N+](=O)[O-])c1 (configuration not stated) | 16.1 | 5.58 | 3 | – |
| CC1=C(C(=O)OC(C)C)C(c2cccc([N+](=O)[O-])c2)N(C(=O)OC(C)C)C(=O)N1 (racemic) | 0.64 | 0.66 | 1 | – |
| COC(=O)C1=C(C(C)C)NC(=O)N(C(=O)OC(C)C)C1c1cccc([N+](=O)[O-])c1 (configuration not stated) | 10.4 | 10.1 | 1 | – |
| COC(=O)C1=C(C)NC(=O)N(C(=O)OC(C)C)C1c1cccc([N+](=O)[O-])c1 (configuration not stated) | 2.48 | 4.6 | 0.6 | – |
